This data set deals with MS2 coat protein. Briefly: apparent Kd, MS2 coat protein; higher = weaker binding; RNA-MaP array; FMN 200 µM where present. Put shortly: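 Green signal from SNAP-549-labelled MS2 coat protein was normalised to red-channel RNA signal and to the median Fmax of control clusters. The protein was titrated from 0.7 or 1.5 nM, doubling to 3 µM, without and then with constant ligand, over designs transcribed by stalled E. coli RNA polymerase on Illumina sequencing-chip clusters, in 100 mM Tris-HCl pH 7.5, 80 mM KCl, 4 mM MgCl2, BSA, DTT, yeast tRNA and Tween-20. The apparent Kd is the median of filtered per-cluster binding-curve fits.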

The mark [1] stands for this setting: designed as: OFF switch for flavin mononucleotide, no ligand.
The mark [2] stands for this setting: ligand present: flavin mononucleotide, designed as: OFF switch for flavin mononucleotide.
Where [3] appears, read: designed as: ON switch for flavin mononucleotide, no ligand.
The mark [4] stands for this setting: ligand present: flavin mononucleotide, designed as: ON switch for flavin mononucleotide.

Broadly, the apparent Kd is the concentration giving half-maximal binding under the conditions of the assay. “AGAUAAUAGCAGAAGGGCCAUGGACAUGAGGAUCACCCAUGUAACGGUGGACUCAUUUGUGAAGGGCAGGAUAUGCAAUAAAGA”: the “apparent Kd” value is 160 nM under setting [1] and 13.4 nM under setting [2].
Taken in the same sequence, the figures for “UAUAUGUCAGGAUAUUAGUUGUGGACGAAUAAGACUUCUGCUGAGAAGGGACAUGAGGAUCACCCAUGUUCCUC” were 15.8 nM and 19.4 nM.
Turning to “UGGUCCCAGCGUUUGCUGGCCGCUCCAGAAGGCGAUCCAACAUGAGGAUCACCCAUGUCACCGAUCGAGGAUAUGGUUAAGGAU”, the “apparent Kd” value reads like this: under setting [3], 242 nM; under setting [4], 25.4 nM.
In the same order, the values of “AUGGAUAUCACAGGAUAUGCCAGGGAUACCCUGGCAGAAGGGUGAUCCAUCCUAUGUAAAUACAUGAGGAUCACCCAUGUGUCC” are 51.7 nM and 43.6 nM.
In the same order, the values of “GACAUGAGGAUCACCCAUGUCCAUGCAAGAGUAGUUGAGACCAGAAGGACCUUGCGGAGCGCAGGGUAGGAUAUGGAGCCCUCA” are 36.3 nM and 8.75 nM.
Taken in the same sequence, the figures for “UUGGCAACGUAGAAGGGUGACAUGAGGAUCACCCAUGUGCCGAUAUAUCUCGAGAUAUGUCGGCCACAGGAUAUACGUGCCAUC” were 35.9 nM and 35.2 nM.
“AUCGGCAACACCAUGGUGGAUCCUGAGGAUAUGAAAAGCUACAUGAGGAUCACCCAUGUCCCGCGUCAGAAGGCAGGUUUGAUC”: the “apparent Kd” value is, setting by setting: under setting [3], 138 nM; under setting [4], 17 nM.
In the same order, the values of “AAUCGGGAGCAGAAGGCAUGUCAUAAAACAUGAGGAUCACCCAUGUAGUUAAGGCGAAAGCCGCAUGAGGAUAUGCUCCCGUAA” are 5.61 nM and 4.69 nM.
As to “UGUCGGAGCAGAGGAUAUUACAUGAGGAUCACCCAUGUAUGAACCAAUAGCUGGAAACAUCAAUGUAAGAAGGCUGCUCCGACA”, the “apparent Kd” value came to 10.2 nM under setting [1] and 72.5 nM under setting [2].
On to “UUUUAACAUGAGGAUCACCCAUGUCGUUCAAAUCAAGGAUAUCAGACGUGUACACACGCCUGAGAAGGUGAAGCUC”, for which the “apparent Kd” value under setting [3] was 51.1 nM and the “apparent Kd” value under setting [4] was determined as 132 nM.
In the same order, the values of “UGUGUCAUCGAGAAGGCCUCAACAUGAGGAUCACCCAUGUUGUAAUAUGGGAGGAUAUCGAUGAUACAGCUACGUUUCGUAGCA” are 19 nM and 6.11 nM.
Taken in the same sequence, the figures for “GGGUACUUCGGAGGAUAUCAUGUAAAUACAUGAGGAUCACCCAUGUCGAUGGAGACAUCGGAGAUUGAGAAGGCCGAUGUACCG” were 171 nM and 9.34 nM.
In the same order, the values of “CCGAGUGGCGUACAGGAUAUGUUGCGUGGAACAUGAGGAUCACCCAUGUAUUUGCUCCUGCAUACGCAGAAGGGUGCGUCCUGGG” are 52.9 nM and 17.4 nM.
As to “UUGGUUGUCGUAGGAUAUGUAGGAUAUUCCUACAUGAGGAUCACCCAUGUUCGCAUGGAAGAAGGACGGAAGGACGAUGACCAU”, the “apparent Kd” value runs as follows: under setting [3], 317 nM; under setting [4], 109 nM.
Consider “GGAUAGGACAGAGGAUAUACGUGCUUGAGAUACUAGCAAAAUUUCCUCACAUGAGGAUCACCCAUGUAGAAGGCUGUCCUAUCG”, for which the “apparent Kd” value is 20.2 nM under setting [1] and 436 nM under setting [2].
As to “AAUAAACUCACAGGAUAUAGCAGCGGUCGCGUGAACUUACAGGCGACGAGGCUAGAAGGGUGACCACAUGAGGAUCACCCAUGU”, the “apparent Kd” value reads like this: under setting [3], 817 nM; under setting [4], 219 nM.
For the sequence “GAGAUGUGAGGAUAUCUAGACCGCGAAAGAGCCGCGGUCCGAGAGAAGGCACAUGAGGAUCACCCAUGUGAUGA”, the “apparent Kd” value under setting [1] stood at 46.9 nM and the “apparent Kd” value under setting [2] is 119 nM.
In the same order, the values of “UUGCUACAUGAGGAUCACCCAUGUCAGGAUAUUGUGUAUAGCGUGGAAGCUCUGUCGAUAAGAAGGGACUGUCU” are 25.6 nM and 23.3 nM.
In the same order, the values of “UUCGUGCAGCAUUGCUGUACGCGUACAUGAGGAUCACCCAUGUAGGAUAUGGUAGGCAAAGCUUACUAGAAGGAUAUAGUGAUC” are 109 nM and 114 nM.
On to “CCGAUGAUAGGACAGGAUAUGACUGUCGUCACAUGAGGAUCACCCAUGUCCCGGCAAUGCCACCGUUAGAAGGGUCCUAUCUCGG”, for which the “apparent Kd” value is 13.1 nM under setting [3] and 13 nM under setting [4].
“UUGGACGUCGUAGGAUAUGUAGGAUAUUCCUACAUGAGGAUCACCCAUGUUGACAUGGAAGAAGGACAGAAGGACUAUGUCCAU”: the “apparent Kd” value by setting is: under setting [3], 195 nM; under setting [4], 8.53 nM.
Turning to “UUACCUCAUGAGAAGGACAUGAGGAUCACCCAUGUAGGAUAUCGUGGGACAGUGGAAUUGAAUCUUCGGAUUCAAUAACUCUAU”, the “apparent Kd” value runs as follows: under setting [3], 327 nM; under setting [4], 26.1 nM.
On to “UCUGCCGCCGUGAGGAUAUGCCCAAACAAAAGCGGGCAGAAGGCACAUGAGGAUCACCCAUGUCCCGCGGUUUU”, for which the “apparent Kd” value amounted to 18.5 nM under setting [1] and 37 nM under setting [2].
“GCUGUGGCAUGAGGAUAUGGUCUGCUUUGCAGACCAGAAGGCAUGUCAAUAGACAUGAGGAUCACCCAUGUAGUUAACACAGCA”: the “apparent Kd” value runs as follows: under setting [3], 510 nM; under setting [4], 38.6 nM.

For the origin of these results see the EternaBench riboswitch data.
